In brackets after ≈: the same amount, converted by molar mass. Like-named read-outs stand apart in the source and are kept apart here.
How the values were obtained:
B. subtilis ATCC23857 = assay: MIC, microbroth dilution in Mueller-Hinton broth; type: cell-based; conditions: Bacillus subtilis, ATCC23857, read-out: MIC BS
In short: (§1)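 CLSI broth microdilution in cation-adjusted Mueller-Hinton broth. Inocula were grown from MH agar colonies in MH broth, with a final inoculum of 10^5 CFU/ml. Test compound final range was 200–0.2 µg/ml, incubated 37°C for 18–20 h. MIC was the lowest concentration preventing visible growth. Runs were at least duplicate, and the mean MIC was reported.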

S. aureus NRS 70 (MRSA) = assay: MIC, microbroth dilution in Mueller-Hinton broth; type: cell-based; conditions: Staphylococcus aureus, MRSA|NRS70, read-out: MIC MRSA
In short: as §1

[1] = test system: E. coli BW25113 ΔtolC derivative JW5503-1; assay: MIC, microbroth dilution in Mueller-Hinton broth; type: cell-based, Escherichia coli; conditions: for MIC: Escherichia coli
S. pyogenes ATCC700294 = assay: MIC, microbroth dilution in Mueller-Hinton broth; type: cell-based; conditions: Streptococcus pyogenes, ATCC700294, read-out: MIC SPy
In short: as §1

B. anthracis sterne = assay: microbe, parasite or virus in culture; type: cell-based; conditions: Bacillus anthracis, read-out: MIC BA
P. mirabilis ATCC 25933 = assay: MIC, microbroth dilution in Mueller-Hinton broth; type: cell-based; conditions: Proteus mirabilis, ATCC25933, read-out: MIC PM
P. aeruginosa PA01 = assay: MIC, microbroth dilution in Mueller-Hinton broth; type: cell-based, Pseudomonas aeruginosa; conditions: for MIC PA MH+BP/CCCP / MIC PA +: P. aeruginosa PA01; for MIC PA MH+BP/CCCP: MH broth with 30 µg/ml 2,2′-bipyridyl and 50 µg/ml CCCP; for MIC PA +: with clavulanic acid (6µg/ml); for MIC: Pseudomonas aeruginosa
P. vulgaris ATCC 33420 = assay: MIC, microbroth dilution in Mueller-Hinton broth; type: cell-based; conditions: Proteus vulgaris, ATCC33420, read-out: MIC PV
S. pneumoniae R6 = assay: MIC, microbroth dilution in Mueller-Hinton broth; type: cell-based; conditions: Streptococcus pneumoniae, R6, read-out: MIC SP
In short: as §1

E. coli BW25113 = assay: MIC, microbroth dilution in Mueller-Hinton broth; type: cell-based, Escherichia coli; conditions: for MIC EC MH+BP/CCCP / MIC EC +: E. coli BW25113; for MIC EC MH+BP/CCCP: MH broth with 30 µg/ml 2,2′-bipyridyl and 50 µg/ml CCCP; for MIC EC +: with clavulanic acid (6µg/ml); for MIC: Escherichia coli, BW25113, read-out: MIC EC, E. coli BW25113, Mueller-Hinton broth (Table 2)
[2] = test system: E. coli BW25113 ΔampC derivative JW4111-2; type: cell-based, Escherichia coli; conditions: for MIC: Escherichia coli, BW25113, read-out: MIC ECΔampC −
[3] = test system: S. aureus -ATCC29213 (MSSA); assay: MIC, microbroth dilution in Mueller-Hinton broth; type: cell-based; conditions: Staphylococcus aureus, read-out: MIC MSSA
In short: as §1

E. faecalis ATCC33186 = assay: MIC, microbroth dilution in Mueller-Hinton broth; type: cell-based; conditions: Enterococcus faecalis, ATCC33186, read-out: MIC EF
In short: as §1

[4] = test system: E. coli ATCC 35218 (Low-level TEM-1); assay: MIC with and without clavulanic acid; type: cell-based
In short: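 Mueller-Hinton broth microdilution per CLSI, run in parallel without and with the β-lactamase inhibitor clavulanic acid (6 µg/ml). MH-broth-grown inoculum was at 10^5 CFU/ml final, with test compound at 200–0.2 µg/ml final. Incubation was 37°C, 18–20 h, and the visible-growth endpoint was read. At least duplicate determinations; the mean MIC was reported.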

[5] = BW25113, read-out: MIC ECΔtolC MH
[6] = BW25113, read-out: MIC ECΔtolC MH+BP

SMILES	MIC (B. subtilis ATCC23857)	MIC (S. aureus NRS 70 (MRSA))	MIC ([1]; BW25113, read-out: MIC ECΔtolC)	MIC [1, 5]	MIC [1, 6]	MIC ECΔtolC MH+BP/CCCP [1]	MIC ECΔtolC MH+CCCP [1]	MIC (S. pyogenes ATCC700294)	MIC (B. anthracis sterne)	MIC (P. mirabilis ATCC 25933)	MIC PA MH+BP/CCCP (P. aeruginosa PA01)	MIC PA + (P. aeruginosa PA01)	MIC (P. aeruginosa PA01; PA01, read-out: MIC PA)	MIC (P. aeruginosa PA01; PA01, read-out: MIC PA MH)	MIC (P. aeruginosa PA01; PA01, read-out: MIC PA MH+BP)	MIC (P. aeruginosa PA01; PA01, read-out: MIC PA MH+CCCP)	MIC (P. vulgaris ATCC 33420)	MIC (S. pneumoniae R6)	MIC EC MH+BP/CCCP (E. coli BW25113)	MIC EC + (E. coli BW25113)	further results
CC1(C)SC2C(NC(=O)C(NC(=O)C3=C(O)C4CCCN4C3=O)c3ccccc3)C(=O)N2C1C(=O)O (stereo not shown) [Compound 2780]	0.78 µg/mL (≈ 1.52 µM)	50 µg/mL (≈ 97.2 µM)	6.25 µg/mL (≈ 12.1 µM)	6.25 µg/mL (≈ 12.1 µM)	6.25 µg/mL (≈ 12.1 µM)	3.13 µg/mL (≈ 6.08 µM)	3.13 µg/mL (≈ 6.08 µM)	0.78 µg/mL (≈ 1.52 µM)	1.56 µg/mL (≈ 3.03 µM)	1.56 µg/mL (≈ 3.03 µM)	6.25 µg/mL (≈ 12.1 µM)	12.5 µg/mL	25 µg/mL (≈ 48.6 µM)	25 µg/mL (≈ 48.6 µM)	25 µg/mL (≈ 48.6 µM)	6.25 µg/mL (≈ 12.1 µM)	12.5 µg/mL (≈ 24.3 µM)	0.39 µg/mL (≈ 0.758 µM)	25 µg/mL (≈ 48.6 µM)	50 µg/mL	MIC (P. aeruginosa PA01; PA01, read-out: MIC PA −): 25 µg/mL (≈ 48.6 µM); MIC (E. coli BW25113): 200 µg/mL (≈ 389 µM); MIC [2]: 12.5 µg/mL (≈ 24.3 µM); MIC ECΔampC + [2]: 3.13 µg/mL; MIC [3]: 0.39 µg/mL (≈ 0.758 µM); MIC (E. faecalis ATCC33186): 25 µg/mL (≈ 48.6 µM)
CC1(C)SC2C(NC(=O)C(NC(=O)C3=C(O)C(Cc4ccccc4)NC3=O)c3ccccc3)C(=O)N2C1C(=O)O (stereo not shown) [Compound 2781]	0.78 µg/mL (≈ 1.38 µM)	25 µg/mL (≈ 44.3 µM)	3.13 µg/mL (≈ 5.54 µM)	3.13 µg/mL (≈ 5.54 µM)	3.13 µg/mL (≈ 5.54 µM)	1.56 µg/mL (≈ 2.76 µM)	1.56 µg/mL (≈ 2.76 µM)	0.39 µg/mL (≈ 0.691 µM)	3.13 µg/mL (≈ 5.54 µM)	3.13 µg/mL (≈ 5.54 µM)	1.56 µg/mL (≈ 2.76 µM)	3.13 µg/mL	12.5 µg/mL (≈ 22.1 µM)	12.5 µg/mL (≈ 22.1 µM)	6.25 µg/mL (≈ 11.1 µM)	3.13 µg/mL (≈ 5.54 µM)	6.25 µg/mL (≈ 11.1 µM)	< 0.2 µg/mL	3.13 µg/mL (≈ 5.54 µM)	6.25 µg/mL	MIC ([4]; Escherichia coli, ATCC35218, read-out: MIC ATCC 35218 (Low-level TEM-1) - CLV): > 200 µg/mL; MIC ATCC 35218 (Low-level TEM-1) + CLV ([4]; with clavulanic acid (6 µg/ml)): 25 µg/mL; MIC (P. aeruginosa PA01; PA01, read-out: MIC PA −): 12.5 µg/mL (≈ 22.1 µM); MIC (E. coli BW25113): 100 µg/mL (≈ 177 µM); MIC [2]: 6.25 µg/mL (≈ 11.1 µM); MIC ECΔampC + [2]: 3.13 µg/mL; MIC [3]: < 0.2 µg/mL; MIC (E. faecalis ATCC33186): 25 µg/mL (≈ 44.3 µM)
CC1(C)SC2C(NC(=O)C(NC(=O)C3=C(O)C4(CC4)NC3=O)c3ccccc3)C(=O)N2C1C(=O)O (stereo not shown) [Compound 2833]	0.39 µg/mL (≈ 0.779 µM)	25 µg/mL (≈ 49.9 µM)	3.13 µg/mL (≈ 6.25 µM)	3.13 µg/mL (≈ 6.25 µM)	1.56 µg/mL (≈ 3.12 µM)	0.78 µg/mL (≈ 1.56 µM)	1.56 µg/mL (≈ 3.12 µM)	0.78 µg/mL (≈ 1.56 µM)	1.56 µg/mL (≈ 3.12 µM)	6.25 µg/mL (≈ 12.5 µM)	12.5 µg/mL (≈ 25 µM)	6.25 µg/mL	25 µg/mL (≈ 49.9 µM)	25 µg/mL (≈ 49.9 µM)	25 µg/mL (≈ 49.9 µM)	12.5 µg/mL (≈ 25 µM)	100 µg/mL (≈ 200 µM)	< 0.2 µg/mL	6.25 µg/mL (≈ 12.5 µM)	12.5 µg/mL	MIC (E. coli BW25113): 100 µg/mL (≈ 200 µM); MIC [2]: 12.5 µg/mL (≈ 25 µM); MIC ECΔampC + [2]: 6.25 µg/mL; MIC [3]: < 0.2 µg/mL; MIC (E. faecalis ATCC33186): 12.5 µg/mL (≈ 25 µM)
CC1(C)SC2C(NC(=O)C(NC(=O)C3=C(O)C(Cc4ccc([N+](=O)[O-])cc4)NC3=O)c3ccccc3)C(=O)N2C1C(=O)O (stereo not shown) [Compound 2835]	< 0.2 µg/mL	25 µg/mL (≈ 41 µM)	3.13 µg/mL (≈ 5.13 µM)	3.13 µg/mL (≈ 5.13 µM)	1.56 µg/mL (≈ 2.56 µM)	0.78 µg/mL (≈ 1.28 µM)	1.56 µg/mL (≈ 2.56 µM)	0.78 µg/mL (≈ 1.28 µM)	3.13 µg/mL (≈ 5.13 µM)	25 µg/mL (≈ 41 µM)	12.5 µg/mL (≈ 20.5 µM)	6.25 µg/mL	25 µg/mL (≈ 41 µM)	25 µg/mL (≈ 41 µM)	25 µg/mL (≈ 41 µM)	12.5 µg/mL (≈ 20.5 µM)	25 µg/mL (≈ 41 µM)	< 0.2 µg/mL	12.5 µg/mL (≈ 20.5 µM)	6.25 µg/mL	MIC (E. coli BW25113): 100 µg/mL (≈ 164 µM); MIC ECΔampC + [2]: 12.5 µg/mL; MIC [3]: < 0.2 µg/mL; MIC (E. faecalis ATCC33186): 25 µg/mL (≈ 41 µM)
